ChEMBL document CHEMBL1128705, “[[[(Thienylcarbonyl)alkyl]oxy]phenyl]- and [[[(pyrrylcarbonyl)alkyl]oxy]phenyl]oxazoline derivatives with potent and selective antihuman rhinovirus activity” (J Med Chem, 1995)
In brackets after ≈: the same amount, converted by molar mass.

What was measured:
Human rhinovirus sp. [1] = experiment: In vitro concentration required to achieve 50% protection of HeLa cells from HRV-14 induced cytopathic effect; assay type: functional, organism-based
Outline: (§1)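 HeLa-Ohio cells (20 000/well) are seeded in D-MEM with 2% FCS, 30 mM MgCl2 and 15 µg/mL DEAE-dextran, then grown overnight at 37 °C, 5% CO2, to a subconfluent monolayer. Compound dilutions (from 200× DMSO stocks) are added with HRV at 200–2000 PFU/monolayer, dosed to give full CPE in 72 h. Plates are held at 33 °C and viability is read by MTT. EC50 is the concentration giving 50% protection.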

HeLa [2] = experiment: In vitro concentration required to achieve 50% protection of HeLa cells from HRV-2 induced cytopathic effect; assay type: functional, cell-based; details: Homo sapiens; outline: as §1
HeLa [3] = experiment: In vitro concentration required to reduce the viability of mock-infected HeLa cells by 50%; assay type: functional; details: Homo sapiens
Outline: (§2)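 Cytotoxicity run alongside the antiviral assay on mock-infected HeLa-Ohio cells. Compounds are taken from 200× DMSO stocks and serially diluted in maintenance medium. Cells are incubated 72 h at 37 °C and viability is read by MTT. CC50 is the concentration that reduces viability by 50%.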

Human rhinovirus sp. [4] = experiment: In vitro concentration which inhibits 80% of serotypes tested; assay type: functional
Outline: (§3)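 CPE-inhibition MTT assay in HeLa-Ohio cells (30 mM MgCl2, 15 µg/mL DEAE-dextran, 2% FCS), infected at 200–2000 PFU/monolayer and incubated at 33 °C. MIC80 is the concentration inhibiting 80% of the serotypes tested.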

Human rhinovirus sp. [5] = experiment: Compound concentration which inhibits 80% of serotypes tested, was reported.; assay type: functional; outline: as §3
HeLa [6] = experiment: Compound concentration required to reduce the viability of mock-infected HeLa cells by 50%, was reported.; assay type: functional; details: Homo sapiens; outline: as §2
HeLa [7] = experiment: In vitro concentration required to reduce the viability of mock-infected HeLa cells by 50%, was reported.; assay type: functional; details: Homo sapiens; outline: as §2

SMILES	EC50 (Human rhinovirus sp. [1]) [µM]	EC50 (HeLa [2]) [nM]	MIC80 (Human rhinovirus sp. [4]) [µM]	MIC80 (Human rhinovirus sp. [5]) [µM]	CC50 (HeLa [3]) [µM]	CC50 (HeLa [6]) [µM]	CC50 (HeLa [7]) [µM]
CCOC(=O)c1ccc(OCCCCC(=O)c2ccc(C)o2)cc1	2.42	910			65		
CCOC(=O)c1ccc(OCCCCC(=O)c2ccc(Cl)s2)cc1	0.54	80	2.18 (≈ 0.8 µg/mL)		273		
Cn1cc(C(=O)CCCCOc2ccc(C(=O)O)cc2)cc1C=O	> 30.9	> 30900		> 30.9		> 303	
O=C(CCCCOc1ccc(C2=NCCO2)cc1)c1ccc[nH]1	8.01	3200	> 32		> 320		
Clc1ccc(CCCCCOc2ccc(C3=NCCO3)cc2)s1	2.85	2570	21.4 (≈ 7.5 µg/mL)		71		
O=C(CCCCOc1ccc(C2=NCCO2)cc1)c1ccc(Cl)s1	0.13	810	> 27.1		> 271		
Cc1csc(C(=O)CCCCOc2ccc(C(=O)O)cc2)c1	> 31.4	> 31400	> 31.4		> 314		
CCOC(=O)c1ccc(OCCCCC(=O)c2cc(C)[nH]c2C)cc1	18.9	1170	> 29		204		
Cc1ccc(C(=O)CCCCOc2ccc(C(=O)O)cc2)s1	> 31.4	> 31400	> 31.4		> 314		
Cc1ccc(CCCCCOc2ccc(C3=NCCO3)cc2)s1	11.5	2580	> 30.4		> 303		
Cc1ccc(C(=O)CCCOc2ccc(C3=NCCO3)cc2)s1	22.7	15200	> 30.3				
Cc1ccc(C(=O)CCCCOc2ccc(C(=O)NCCO)cc2)o1	> 30.6	> 30600	> 30.6		> 305		
Cc1csc(C(=O)CCCCOc2ccc(C3=NCCO3)cc2)c1	0.87	2910	14.6 (≈ 5.01 µg/mL)		73		
CCOC(=O)c1ccc(OCCCCC(=O)c2cc(C)cs2)cc1	5.78	2890			> 289		
Cc1cc(C(=O)CCCCOc2ccc(C3=NCCO3)cc2)c(C)[nH]1	> 29.4	> 29400	> 29.4		205		
CCOC(=O)c1ccc(OCCCCC(=O)c2cc[nH]c2)cc1	13.3	11000	19.5 (≈ 6.14 µg/mL)		> 317		
CCOC(=O)c1ccc(OCCCCCc2ccc(Cl)s2)cc1	9.15	1840	18.3 (≈ 6.45 µg/mL)		> 284		
CCOC(=O)c1ccc(OCCCCC(=O)c2ccc(C)s2)cc1	0.29	60	2.31 (≈ 0.8 µg/mL)		> 289		
O=C(O)c1ccc(OCCCCC(=O)c2ccc(Cl)s2)cc1	> 29.5	> 29500	> 29.5		> 295		
O=C(CCCCOc1ccc(C2=NCCO2)cc1)c1cc[nH]c1	> 32	> 32000	> 32		> 320		

Continued, in another order:

EC50 (Human rhinovirus sp. [1]) [µM]	EC50 (HeLa [2]) [nM]	MIC80 (Human rhinovirus sp. [4]) [µM]	MIC80 (Human rhinovirus sp. [5]) [µM]	SMILES	CC50 (HeLa [3]) [µM]	CC50 (HeLa [6]) [µM]	CC50 (HeLa [7]) [µM]
> 31.9	1430	15.9 (≈ 4.75 µg/mL)		c1ccn(CCCCCOc2ccc(C3=NCCO3)cc2)c1	159		
0.14	1310	9.04 (≈ 3.1 µg/mL)		Cc1ccc(C(=O)CCCCOc2ccc(C3=NCCO3)cc2)s1	146		
> 30.1	10600	> 30.1		CCOC(=O)c1ccc(OCCCC(=O)c2ccc(C)s2)cc1	> 301		
11.3	> 28200	> 28.2		Cc1cc(C(=O)CCCCOc2ccc(C3=NCCO3)cc2)c(C)n1C	141		
> 31.4	> 31400	> 31.4		Cc1ccsc1C(=O)CCCCOc1ccc(C(=O)O)cc1	> 314		
7.16	1590	14.3 (≈ 4.76 µg/mL)		CCOC(=O)c1ccc(OCCCCCc2ccc(C)s2)cc1	301		
16.8	2280	> 28		CCOC(=O)c1ccc(OCCCCC(=O)c2cc(C)n(C)c2C)cc1	56		
> 33.1	> 33100	> 33.1		c1cc(C2=NCCO2)ccc1OCCCCCN1CCCC1	165		
3.68	> 30700	> 30.7		Cn1cccc1C(=O)CCCCOc1ccc(C2=NCCO2)cc1			> 306
1.96	670		8.4 (≈ 3 µg/mL)	CCOC(=O)c1ccc(OCCCCC(=O)c2cc(C=O)n(C)c2)cc1		56	
1.46	29200	> 29.1		Cc1ccsc1C(=O)CCCCOc1ccc(C2=NCCO2)cc1	291		
> 28.9	6940	20.8 (≈ 7.21 µg/mL)		CCOC(=O)c1ccc(OCCCCC(=O)c2sccc2C)cc1	202		
> 28.2	> 28200		> 28.2	Cn1cc(C(=O)CCCCOc2ccc(C3=NCCO3)cc2)cc1C=O		> 282	
1.76	2350		3.51 (≈ 1.2 µg/mL)	Cc1cc(CCCCCCCOc2ccc(C3=NCCO3)cc2)on1 [DISOXARIL]		37	
